Assay results: ChEMBL document CHEMBL1671716, “Antimicrobial susceptibility patterns for recent clinical isolates of anaerobic bacteria in South Korea” (2010)
Values after ≈ are worked out from the molar mass of the structure shown.

Experiments:
Parvimonas micra = experiment: Antimicrobial activity against Peptostreptococcus micros after 48 hrs by agar dilution method; type: functional
Procedure, shortened: (§1)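 CLSI agar dilution (M11-A7); inoculum 10^5 CFU applied by replicator; plates incubated anaerobically 48 h at 37°C. For piperacillin-tazobactam, tazobactam held constant at 4 μg/ml.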

[1] = system: Bifidobacterium adolescentis; experiment: Antimicrobial activity against Bifidobacterium adolescentis assessed as percent susceptible isolates after 48 hrs by agar dilution method; type: functional
[2] = system: Bacteroides thetaiotaomicron; experiment: Antimicrobial activity against Bacteroides thetaiotaomicron after 48 hrs by agar dilution method; type: functional
Procedure, shortened: (§2)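 MICs on clinical anaerobe isolates by the CLSI agar dilution method. Inoculum of 10^5 CFU applied with a Steers replicator. Plates incubated 48 h at 37°C in an anaerobic chamber.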

Schaalia meyeri [3] = experiment: Antimicrobial activity against Actinomyces meyeri assessed as percent susceptible isolates after 48 hrs by agar dilution method; type: functional
[4] = system: Bacteroides thetaiotaomicron; experiment: Antimicrobial activity against Bacteroides thetaiotaomicron assessed as percent susceptible isolates after 48 hrs by agar dilution method; type: functional
Phocaeicola vulgatus = experiment: Antimicrobial activity against Bacteroides vulgatus after 48 hrs by agar dilution method; type: functional; procedure, shortened: as §2
Clostridium perfringens = experiment: Antimicrobial activity against Clostridium perfringens after 48 hrs by agar dilution method; type: functional
[5] = system: Peptoniphilus asaccharolyticus; experiment: Antimicrobial activity against Peptoniphilus asaccharolyticus after 48 hrs by agar dilution method; type: functional; procedure, shortened: as §1
Actinomyces naeslundii [6] = experiment: Antimicrobial activity against Actinomyces naeslundii assessed as percent resistant isolates after 48 hrs by agar dilution method; type: functional
Procedure, shortened: (§3)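 CLSI agar dilution on recent Korean clinical anaerobe isolates. Inoculum 10^5 CFU per spot by replicator. Plates incubated in an anaerobic chamber at 37°C for 48 h. For piperacillin plus tazobactam, tazobactam was held constant at 4 μg/ml. Resistance and susceptibility rates derived from MICs.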

Bifidobacterium sp. = experiment: Antimicrobial activity against Bifidobacterium sp. assessed as percent susceptible isolates after 48 hrs by agar dilution method; type: functional; procedure, shortened: as §1
Prevotella intermedia [7] = experiment: Antimicrobial activity against Prevotella intermedia assessed as percent susceptible isolates after 48 hrs by agar dilution method; type: functional; procedure, shortened: as §1
[8] = system: Parabacteroides distasonis; experiment: Antimicrobial activity against Bacteroides distasonis assessed as percent resistant isolates after 48 hrs by agar dilution method; type: functional; procedure, shortened: as §3
[9] = system: Bacteroides thetaiotaomicron; experiment: Antimicrobial activity against Bacteroides thetaiotaomicron assessed as percent resistant isolates after 48 hrs by agar dilution method; type: functional; procedure, shortened: as §3
Actinomyces naeslundii [10] = experiment: Antimicrobial activity against Actinomyces naeslundii assessed as percent susceptible isolates after 48 hrs by agar dilution method; type: functional
Hoylesella oralis [11] = experiment: Antimicrobial activity against Prevotella oralis after 48 hrs by agar dilution method; type: functional; procedure, shortened: as §1
Bacteroides caccae = experiment: Antimicrobial activity against Bacteroides caccae after 48 hrs by agar dilution method; type: functional; procedure, shortened: as §2
Prevotella bivia [12] = experiment: Antimicrobial activity against Prevotella bivia assessed as percent susceptible isolates after 48 hrs by agar dilution method; type: functional; procedure, shortened: as §1
Prevotella buccae [13] = experiment: Antimicrobial activity against Prevotella buccae after 48 hrs by agar dilution method; type: functional; conditions: Segatella buccae; procedure, shortened: as §1
Prevotella bivia [14] = experiment: Antimicrobial activity against Prevotella bivia after 48 hrs by agar dilution method; type: functional; procedure, shortened: as §1
Hoylesella oralis [15] = experiment: Antimicrobial activity against Prevotella oralis assessed as percent resistant isolates after 48 hrs by agar dilution method; type: functional; procedure, shortened: as §3
Prevotella buccae [16] = experiment: Antimicrobial activity against Prevotella buccae assessed as percent resistant isolates after 48 hrs by agar dilution method; type: functional, Segatella buccae; procedure, shortened: as §3
Prevotella intermedia [17] = experiment: Antimicrobial activity against Prevotella intermedia assessed as percent resistant isolates after 48 hrs by agar dilution method; type: functional; procedure, shortened: as §3
Fusobacterium varium = experiment: Antimicrobial activity against Fusobacterium varium after 48 hrs by agar dilution method; type: functional; procedure, shortened: as §1
Eggerthella lenta = experiment: Antimicrobial activity against Eubacterium lentum after 48 hrs by agar dilution method; type: functional; procedure, shortened: as §1
Schaalia odontolytica = experiment: Antimicrobial activity against Actinomyces odontolyticus after 48 hrs by agar dilution method; type: functional; procedure, shortened: as §2
Schaalia meyeri [18] = experiment: Antimicrobial activity against Actinomyces meyeri assessed as percent resistant isolates after 48 hrs by agar dilution method; type: functional; procedure, shortened: as §3
Actinomyces israelii = experiment: Antimicrobial activity against Actinomyces israelii assessed as percent resistant isolates after 48 hrs by agar dilution method; type: functional; procedure, shortened: as §3
[19] = system: Parabacteroides distasonis; experiment: Antimicrobial activity against Bacteroides distasonis assessed as percent susceptible isolates after 48 hrs by agar dilution method; type: functional
Finegoldia magna = experiment: Antimicrobial activity against Finegoldia magna assessed as percent susceptible isolates after 48 hrs by agar dilution method; type: functional; procedure, shortened: as §1

SMILES: CO[C@@]1(NC(=O)Cc2cccs2)C(=O)N2C(C(=O)O)=C(COC(N)=O)CS[C@@H]21 [CEFOXITIN]
- MIC50 (Parvimonas micra): 1 µg/mL (≈ 2.34 µM)
- MIC90 (Parvimonas micra): 16 µg/mL (≈ 37.4 µM)
- Activity [1]: 92%
- MIC50 [2]: 32 µg/mL (≈ 74.9 µM)
- MIC90 [2]: 32 µg/mL (≈ 74.9 µM)
- Activity (Schaalia meyeri [3]): 92%
- Activity [4]: 25%
- MIC50 (Phocaeicola vulgatus): 32 µg/mL (≈ 74.9 µM)
- MIC90 (Phocaeicola vulgatus): 32 µg/mL (≈ 74.9 µM)
- MIC50 (Clostridium perfringens): 1 µg/mL (≈ 2.34 µM)
- MIC90 (Clostridium perfringens): 2 µg/mL (≈ 4.68 µM)
- MIC50 [5]: ≤ 0.06 µg/mL
- MIC90 [5]: 0.5 µg/mL (≈ 1.17 µM)
- Activity (Actinomyces naeslundii [6]): 0%
- Activity (Bifidobacterium sp.): 92%
- Activity (Prevotella intermedia [7]): 100%
- Activity [8]: 7%
- Activity [9]: 7%
- Activity (Actinomyces naeslundii [10]): 92%
- MIC50 (Hoylesella oralis [11]): 1 µg/mL (≈ 2.34 µM)
- MIC90 (Hoylesella oralis [11]): 32 µg/mL (≈ 74.9 µM)
- MIC50 (Bacteroides caccae): 32 µg/mL (≈ 74.9 µM)
- MIC90 (Bacteroides caccae): 32 µg/mL (≈ 74.9 µM)
- Activity (Prevotella bivia [12]): 89%
- MIC50 (Prevotella buccae [13]): 1 µg/mL (≈ 2.34 µM)
- MIC90 (Prevotella buccae [13]): 32 µg/mL (≈ 74.9 µM)
- MIC50 (Prevotella bivia [14]): 1 µg/mL (≈ 2.34 µM)
- MIC90 (Prevotella bivia [14]): 32 µg/mL (≈ 74.9 µM)
- Activity (Hoylesella oralis [15]): 0%
- Activity (Prevotella buccae [16]): 0%
- Activity (Prevotella intermedia [17]): 0%
- MIC (Fusobacterium varium): 0.06 µg/mL (≈ 0.14 µM)
- MIC50 (Eggerthella lenta): 2 µg/mL (≈ 4.68 µM)
- MIC90 (Eggerthella lenta): 16 µg/mL (≈ 37.4 µM)
- MIC50 (Schaalia odontolytica): 2 µg/mL (≈ 4.68 µM)
- MIC90 (Schaalia odontolytica): 16 µg/mL (≈ 37.4 µM)
- Activity (Schaalia meyeri [18]): 0%
- Activity (Actinomyces israelii): 0%
- Activity [19]: 25%
- Activity (Finegoldia magna): 100%

SMILES: C[C@@H](O)[C@H]1C(=O)N2C(C(=O)O)=C(SCCNC=N)C[C@H]12 [IMIPENEM ANHYDROUS]
- MIC50 (Parvimonas micra): 0.125 µg/mL (≈ 0.418 µM)
- MIC90 (Parvimonas micra): 2 µg/mL (≈ 6.68 µM)
- Activity [1]: 100%
- MIC50 [2]: 0.5 µg/mL (≈ 1.67 µM)
- MIC90 [2]: 4 µg/mL (≈ 13.4 µM)
- Activity (Schaalia meyeri [3]): 100%
- Activity [4]: 95%
- MIC50 (Phocaeicola vulgatus): 0.5 µg/mL (≈ 1.67 µM)
- MIC90 (Phocaeicola vulgatus): 4 µg/mL (≈ 13.4 µM)
- MIC50 (Clostridium perfringens): 0.125 µg/mL (≈ 0.418 µM)
- MIC90 (Clostridium perfringens): 0.125 µg/mL (≈ 0.418 µM)
- MIC50 [5]: ≤ 0.008 µg/mL
- MIC90 [5]: 0.03 µg/mL (≈ 0.1 µM)
- Activity (Actinomyces naeslundii [6]): 0%
- Activity (Bifidobacterium sp.): 100%
- Activity (Prevotella intermedia [7]): 100%
- Activity [8]: 4%
- Activity [9]: 4%
- Activity (Actinomyces naeslundii [10]): 100%
- MIC50 (Hoylesella oralis [11]): 0.06 µg/mL (≈ 0.2 µM)
- MIC90 (Hoylesella oralis [11]): 0.5 µg/mL (≈ 1.67 µM)
- MIC50 (Bacteroides caccae): 0.5 µg/mL (≈ 1.67 µM)
- MIC90 (Bacteroides caccae): 4 µg/mL (≈ 13.4 µM)
- Activity (Prevotella bivia [12]): 100%
- MIC50 (Prevotella buccae [13]): 0.06 µg/mL (≈ 0.2 µM)
- MIC90 (Prevotella buccae [13]): 0.5 µg/mL (≈ 1.67 µM)
- MIC50 (Prevotella bivia [14]): 0.06 µg/mL (≈ 0.2 µM)
- MIC90 (Prevotella bivia [14]): 0.5 µg/mL (≈ 1.67 µM)
- Activity (Hoylesella oralis [15]): 0%
- Activity (Prevotella buccae [16]): 0%
- Activity (Prevotella intermedia [17]): 0%
- MIC (Fusobacterium varium): 0.02 µg/mL (≈ 0.0668 µM)
- MIC50 (Eggerthella lenta): 0.06 µg/mL (≈ 0.2 µM)
- MIC90 (Eggerthella lenta): 0.5 µg/mL (≈ 1.67 µM)
- MIC50 (Schaalia odontolytica): 0.06 µg/mL (≈ 0.2 µM)
- MIC90 (Schaalia odontolytica): 0.5 µg/mL (≈ 1.67 µM)
- Activity (Schaalia meyeri [18]): 0%
- Activity (Actinomyces israelii): 0%
- Activity [19]: 95%
- Activity (Finegoldia magna): 100%

SMILES: O=C(N[C@H](CO)[C@H](O)c1ccc([N+](=O)[O-])cc1)C(Cl)Cl [CHLORAMPHENICOL]
- MIC50 (Parvimonas micra): 2 µg/mL (≈ 6.19 µM)
- MIC90 (Parvimonas micra): 2 µg/mL (≈ 6.19 µM)
- Activity [1]: 92%
- MIC [2]: 4 µg/mL (≈ 12.4 µM)
- MIC50 [2]: 4 µg/mL (≈ 12.4 µM)
- MIC90 [2]: 8 µg/mL (≈ 24.8 µM)
- Activity (Schaalia meyeri [3]): 92%
- Activity [4]: 98%
- MIC (Phocaeicola vulgatus): 4 µg/mL (≈ 12.4 µM)
- MIC50 (Phocaeicola vulgatus): 4 µg/mL (≈ 12.4 µM)
- MIC90 (Phocaeicola vulgatus): 8 µg/mL (≈ 24.8 µM)
- MIC50 (Clostridium perfringens): 4 µg/mL (≈ 12.4 µM)
- MIC90 (Clostridium perfringens): 4 µg/mL (≈ 12.4 µM)
- MIC50 [5]: 2 µg/mL (≈ 6.19 µM)
- MIC90 [5]: 4 µg/mL (≈ 12.4 µM)
- Activity (Actinomyces naeslundii [6]): 0%
- Activity (Bifidobacterium sp.): 92%
- Activity (Prevotella intermedia [7]): 100%
- Activity [8]: 0%
- Activity [9]: 0%
- Activity (Actinomyces naeslundii [10]): 92%
- MIC50 (Hoylesella oralis [11]): 4 µg/mL (≈ 12.4 µM)
- MIC90 (Hoylesella oralis [11]): 8 µg/mL (≈ 24.8 µM)
- MIC (Bacteroides caccae): 4 µg/mL (≈ 12.4 µM)
- MIC50 (Bacteroides caccae): 4 µg/mL (≈ 12.4 µM)
- MIC90 (Bacteroides caccae): 8 µg/mL (≈ 24.8 µM)
- Activity (Prevotella bivia [12]): 100%
- MIC50 (Prevotella buccae [13]): 4 µg/mL (≈ 12.4 µM)
- MIC90 (Prevotella buccae [13]): 8 µg/mL (≈ 24.8 µM)
- MIC50 (Prevotella bivia [14]): 4 µg/mL (≈ 12.4 µM)
- MIC90 (Prevotella bivia [14]): 8 µg/mL (≈ 24.8 µM)
- Activity (Hoylesella oralis [15]): 0%
- Activity (Prevotella buccae [16]): 0%
- Activity (Prevotella intermedia [17]): 0%
- MIC (Fusobacterium varium): 0.13 µg/mL (≈ 0.402 µM)
- MIC (Eggerthella lenta): 1 µg/mL (≈ 3.09 µM)
- MIC50 (Eggerthella lenta): 1 µg/mL (≈ 3.09 µM)
- MIC90 (Eggerthella lenta): 2 µg/mL (≈ 6.19 µM)
- MIC (Schaalia odontolytica): 1 µg/mL (≈ 3.09 µM)
- MIC50 (Schaalia odontolytica): 1 µg/mL (≈ 3.09 µM)
- MIC90 (Schaalia odontolytica): 2 µg/mL (≈ 6.19 µM)
- Activity (Schaalia meyeri [18]): 0%
- Activity (Actinomyces israelii): 0%
- Activity [19]: 98%
- Activity (Finegoldia magna): 100%
